Test results from ChEMBL document CHEMBL4428057, “Discovery, Synthesis, and Evaluation of 2,4-Diaminoquinazolines as a Novel Class of Pancreatic β-Cell-Protective Agents against Endoplasmic Reticulum (ER) Stress” (J Med Chem, 2016).
Activity calls are given as the source filed them. No cut-off for these calls is given here.

Key:
Beta-TC6 = experiment: Protection against tunicamycin induced endoplasmic reticulum stress in mouse BetaTC6 cells assessed as increase in cell viability after 72 hrs by CellTiter-Glo assay; format: functional, cell-based
Procedure, shortened: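 βTC6 cells (DMEM, 15% FBS) seeded at 3×10^3/well in 384-well plates with Tm 0.25 µg/mL ± compound or DMSO for 72 h. Viability by CellTiter-Glo (ATP luminescence) or MTT: 3 h with reagent at 37 °C, then 4 h with crystal-dissolving solution, absorbance at 570 nm. 3 replicate wells, 3 experiments.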

INS1 [1] = experiment: Reversal of tunicamycin induced PARP cleavage in rat INS-1 cells at 20 uM after 2 to 24 hrs by Western blot analysis; format: functional, cell-based
Procedure, shortened: (§1)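 Western blots of INS-1 cells (8×10^5/60-mm dish) treated with Tm 0.1 µg/mL ± compound 20 µM or DMSO for the indicated times. Lysates with EDTA and phosphatase inhibitors; 20 µg protein on 7% SDS-PAGE, PVDF. Primary antibodies at 1:1000 against ATF4, CHOP, cleaved caspase 3 or PARP; α-tubulin loading control; HRP secondaries. Representative of 3 experiments.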

INS1 [2] = experiment: Protection against tunicamycin induced endoplasmic reticulum stress in rat INS-1 cells assessed as increase in cell viability at 20 uM after 24 hrs by live-cell phase-contrast image analysis; format: functional, cell-based
Procedure, shortened: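 INS-1 cells treated with or without Tm 0.1 µg/mL in the presence of compound 20 µM or DMSO for 24 h; live-cell phase-contrast images acquired at 10× magnification.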

INS1 [3] = experiment: Reversal of tunicamycin-induced suppression of MafA mRNA levels in rat INS-1 cells at 20 uM after 24 hrs by qRT-PCR method; format: functional, cell-based
Procedure, shortened: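 INS-1 cells (4×10^5/well, 6-well plates) given Tm 0.1 µg/mL ± compound 20 µM or DMSO for 24 h. INS1, INS2, PDX1 and MafA mRNA measured by qRT-PCR with rat primers. Means of 3 replicate wells, representative of 3 independent experiments; SD.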

[4] = target: T1, Cyclic AMP-dependent transcription factor ATF-6 alpha (Rattus norvegicus) (UniProt G3V909); experiment: Inhibition of ATF6 in rat INS-1 cells assessed as suppression of tunicamycin induced GRP94 mRNA levels at 20 uM after 4 to 24 hrs by qRT-PCR method; format: cell-based
T1 sequence (whole entry): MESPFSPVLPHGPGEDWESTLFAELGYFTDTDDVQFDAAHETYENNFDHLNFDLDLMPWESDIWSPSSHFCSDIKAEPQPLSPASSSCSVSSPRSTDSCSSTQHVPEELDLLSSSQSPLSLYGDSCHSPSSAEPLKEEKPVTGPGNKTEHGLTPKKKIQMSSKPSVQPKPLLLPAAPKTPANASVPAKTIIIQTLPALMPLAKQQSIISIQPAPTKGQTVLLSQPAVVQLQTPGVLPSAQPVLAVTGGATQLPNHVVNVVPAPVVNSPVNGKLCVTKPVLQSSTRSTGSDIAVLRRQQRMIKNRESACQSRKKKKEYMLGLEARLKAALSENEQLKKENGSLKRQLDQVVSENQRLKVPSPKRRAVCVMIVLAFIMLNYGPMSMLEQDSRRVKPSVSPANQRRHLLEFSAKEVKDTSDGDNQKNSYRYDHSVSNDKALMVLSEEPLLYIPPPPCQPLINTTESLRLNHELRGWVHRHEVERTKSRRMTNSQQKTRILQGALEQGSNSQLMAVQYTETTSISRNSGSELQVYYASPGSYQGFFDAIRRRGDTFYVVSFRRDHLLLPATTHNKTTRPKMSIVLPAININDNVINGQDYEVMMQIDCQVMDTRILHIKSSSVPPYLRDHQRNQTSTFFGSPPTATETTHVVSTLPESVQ
Procedure, shortened: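 INS-1 cells seeded at 4×10^5/well in 6-well plates, given Tm 0.1 µg/mL ± compound 20 µM or DMSO for the indicated times. Bip or GRP94 mRNA measured by qRT-PCR, expressed as fold-increase over untreated control. Means of 3 replicate wells, representative of 3 independent experiments.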

[5] = target: T2, Eukaryotic translation initiation factor 2-alpha kinase 3 (Rattus norvegicus) (UniProt Q9Z1Z1); experiment: Inhibition of PERK pathway in rat INS-1 cells assessed as reduction in tunicamycin induced ATF4 protein levels at 20 uM after 2 to 24 hrs by Western blot analysis; format: cell-based; procedure, shortened: as §1
T2 sequence (whole entry): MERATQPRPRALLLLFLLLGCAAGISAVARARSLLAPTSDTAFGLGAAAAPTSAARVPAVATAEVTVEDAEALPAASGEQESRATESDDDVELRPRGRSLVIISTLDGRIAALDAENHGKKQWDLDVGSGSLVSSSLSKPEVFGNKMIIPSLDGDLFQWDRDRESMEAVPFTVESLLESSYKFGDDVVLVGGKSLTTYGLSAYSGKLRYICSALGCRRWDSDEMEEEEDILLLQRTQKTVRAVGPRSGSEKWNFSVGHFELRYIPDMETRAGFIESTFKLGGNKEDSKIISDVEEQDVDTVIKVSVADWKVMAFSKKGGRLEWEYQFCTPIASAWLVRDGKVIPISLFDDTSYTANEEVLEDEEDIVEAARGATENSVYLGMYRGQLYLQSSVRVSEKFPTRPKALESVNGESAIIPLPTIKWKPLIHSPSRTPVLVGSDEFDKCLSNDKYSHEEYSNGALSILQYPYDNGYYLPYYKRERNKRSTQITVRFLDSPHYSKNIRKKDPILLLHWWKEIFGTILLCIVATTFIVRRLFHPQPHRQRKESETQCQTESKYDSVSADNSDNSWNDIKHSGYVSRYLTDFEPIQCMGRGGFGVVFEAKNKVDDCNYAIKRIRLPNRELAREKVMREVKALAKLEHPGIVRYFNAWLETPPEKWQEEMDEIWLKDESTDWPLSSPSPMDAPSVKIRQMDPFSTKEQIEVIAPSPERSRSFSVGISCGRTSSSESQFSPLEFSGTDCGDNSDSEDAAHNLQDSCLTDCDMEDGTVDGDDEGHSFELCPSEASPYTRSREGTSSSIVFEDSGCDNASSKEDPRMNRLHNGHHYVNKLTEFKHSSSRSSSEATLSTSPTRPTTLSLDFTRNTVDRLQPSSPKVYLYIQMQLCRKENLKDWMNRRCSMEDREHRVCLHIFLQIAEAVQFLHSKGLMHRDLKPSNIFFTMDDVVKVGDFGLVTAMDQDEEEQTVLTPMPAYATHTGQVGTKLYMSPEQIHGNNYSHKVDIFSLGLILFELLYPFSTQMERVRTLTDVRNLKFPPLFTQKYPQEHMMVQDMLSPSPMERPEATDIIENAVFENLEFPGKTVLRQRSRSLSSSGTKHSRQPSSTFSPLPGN

Pancreatic beta cell = experiment: Decrease in tunicamycin induced apoptosis in human Beta cells assessed as […] insulin cells level at 10 uM after 48 hrs by TUNEL staining based confocal microscopy (reference value: 15%); format: functional; design: scale not given: the % may be the effect or the level left

inhibition [4]: Active
inhibition [5]: Active
Compound: COc1ccc(CNc2nc(N3CCCCC3CO)nc3ccccc23)cc1 (racemic)
Activity (Beta-TC6): Dose-dependent effect
Activity (INS1 [1]): Active
Activity (INS1 [2]): Active
Activity (INS1 [3]): Active
Activity (Pancreatic beta cell): 3.5%
